Assay [1] deals with T1, Glutamate NMDA receptor (Rattus norvegicus) (UniProt P35439+Q00959+Q00960+Q00961+Q62645+Q8VHN2+Q9R1M7). In words: Binding affinity for glutamate-stimulated TCP binding site of N-methyl-D-aspartate glutamate receptor from rat brain by using [3H]TCP as radioligand; Antagonist. The settings on record: filed as antagonist. The gist of the method: (§1)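 Rat whole brain minus cerebellum and brain stem; crude synaptic membranes stored at -70 °C, then treated with 0.01% Triton X-100 in 50 mM Tris-HCl pH 7.6 for 30 min at 37 °C and washed three times. Incubation with 15 mg wet tissue and 1 nM [3H]TCP in 5 mM Tris-HCl pH 8.0, 1 h, 25 °C. Filtration through PEI-treated glass-fiber filters, scintillation counting. Nonspecific binding defined with 100 µM (+)-SKF 10047.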

Assay [2] has as its target Glutamate NMDA receptor. In words: Inhibition of N-methyl-D-aspartate glutamate receptor by using [3H]CPP as a radioligand from the rat cortical membranes. In kind it is cell membranes, Membrane.
The target in assay [3] is Glutamate NMDA receptor. In words: Compound was tested for inhibition of N-methyl-D-aspartate glutamate receptor by using [3H]CPP as a radioligand from the rat cortical membranes. In kind it is cell membranes, Membrane.
Assay [4] concerns the target Glutamate NMDA receptor. In words: Compound was tested for inhibition of [3H]CPP binding from N-methyl-D-aspartate glutamate receptor in the rat cortical membranes. It counts as cell membranes, Membrane.
For assay [5], the target named is T1, Glutamate NMDA receptor (Rattus norvegicus). In words: Binding affinity for glutamate-stimulated TCP binding site of N-methyl-D-aspartate glutamate receptor from rat brain by using [3H]-TCP as radioligand; ant = antagonist. The settings on record: filed as antagonist. The gist of the method: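 Crude synaptic membranes from rat whole brain minus cerebellum and brainstem, stored at -70 °C, treated with 0.01% Triton X-100 in 50 mM Tris-HCl pH 7.6 at 37 °C for 30 min, then washed. Incubated with 15 mg tissue and 1 nM [3H]TCP in 5 mM Tris-HCl pH 8.0 for 1 h at 25 °C. Filtered on PEI-treated filters, counted by scintillation. Nonspecific binding: 100 µM (+)-SKF 10047.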

For assay [6] the target is unchanged. In words: Binding affinity for glutamate-stimulated TCP binding site of N-methyl-D-aspartate glutamate receptor from rat brain by using [3H]TCP as radioligand; Agonist. The settings on record: filed as agonist. The gist of the method: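 Rat whole brain minus cerebellum and brainstem, crude synaptic membranes stored at -70 °C; thawed, treated with 0.01% Triton X-100 in 50 mM Tris-HCl pH 7.6 at 37 °C for 30 min, washed ≥3 times. Test agents incubated with 15 mg tissue (wet weight) and [3H]TCP 1 nM in 5 mM Tris-HCl pH 8.0, 1 h, 25 °C. Filtration, scintillation counting; nonspecific binding with 100 μM (+)-SKF 10047.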

Assay [7] shares this target. The settings on record: filed as agonist.
The target in assay [8] is Glutamate NMDA receptor. In words: Binding affinity was determined by the ability to displace [3H]-CPP from N-methyl-D-aspartate glutamate receptor of rat brain. The gist of the method:
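Radioligand displacement of [3H]CPP from rat cortical crude synaptic membranes.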

Assay [9] has as its target T1, Glutamate NMDA receptor (Rattus norvegicus). In words: Binding affinity for glutamate-stimulated TCP binding site of N-methyl-D-aspartate glutamate receptor from rat brain by using [3H]TCP as radioligand;Antagonist. Conditions: filed as antagonist. The gist of the method: as §1

As usually defined, the IC50 is the midpoint of a concentration-inhibition curve. Higher therefore signals lower potency. Turning to `O=C(O)C1CN(CCCCP(=O)(O)O)CCN1` (stereo not given), the GSTCP activity entry in assay [1] is “Antagonist”. The IC50 in assay [2] was 48 µM. With `O=C(O)C1CN(CCCP(=O)(O)O)CCN1CCC(c1ccccc1)c1ccccc1` (stereo not given), the IC50 in [3] is above 100 µM. In assay [2], `O=C(O)C1CN(c2cccc(P(=O)(O)O)c2)CCN1` (stereo not given) showed an IC50 of 83 µM. For the compound `O=C(O)C1CN(CP(=O)(O)O)CCN1` (stereo not given), the IC50 in assay [3] came out at 0.32 µM. In addition, the GSTCP activity result in [1] was “Antagonist”. For the compound `O=C(O)C1CN(C(c2ccccc2)P(=O)(O)O)CCN1` (stereo not given), the GSTCP activity entry in [1] is “Antagonist”. The IC50 in assay [2] was 5.8 µM; in assay [4], 13.3 µM. Take `O=C(O)CN1CCNC(C(=O)O)C1` (stereo not given): the GSTCP activity result in assay [1] is “Antagonist”. Moreover, the IC50 in assay [2] was 16 µM. For `O=C(O)C1CN(CCP(=O)(O)O)CCN1` (stereo not given), in that order: “Antagonist” and 9.8 µM.

Regarding `NC(CCCCCP(=O)(O)O)C(=O)O` (stereo not given) [AP-7], the GSTCP activity result in assay [5] is “Antagonist”. Besides, the IC50 in assay [2] is 0.76 µM. Turning to `O=C(O)C1CN(CCCP(=O)(O)O)CCN1` (stereo not given), in assay [6], the GSTCP activity result is “Agonist”. The compound further came in with an IC50 in assay [2] of 0.079 µM. For the compound `N[C@@H](CCC(=O)O)C(=O)O`, the GSTCP activity result in [7] was “Agonist”. In the case of `O=C(O)C1CN(CCCP(=O)(O)O)CCN1CCCCC(c1ccccc1)c1ccccc1` (stereo not given), the IC50 in [2] is above 100 µM.

Consider `CP(=O)(O)CCCN1CCNC(C(=O)O)C1` (stereo not given), for which the GSTCP activity entry in assay [5] is “Antagonist”. Moreover, the IC50 in [2] turned out to be 0.78 µM.

For `O=C(O)C1CN(CCCP(=O)(O)O)CCN1CCCCc1ccccc1` (stereo not given), in assay [2], the IC50 was above 100 µM. Compound `CN[C@H](CC(=O)O)C(=O)O` [N-METHYL-D-ASPARTIC ACID (NMDA)] had an IC50 in assay [4] of 4.55 µM. Further, the GSTCP activity entry in assay [7] is “Agonist”. On to `O=C(O)C1CN(Cc2cccc(CP(=O)(O)O)c2)CCN1` (stereo not given), for which the IC50 in assay [2] was above 100 µM. As to `O=C(O)C1CN(c2ccccc2P(=O)(O)O)CCN1` (stereo not given), the IC50 in [3] is above 100 µM.

In [2], `O=C(O)C1CN(CCCP(=O)(O)O)CCN1CCC=C(c1ccccc1)c1ccccc1` (stereo not given) registered an IC50 above 100 µM. `NC(CCCP(=O)(O)O)C(=O)O` (stereo not given): the GSTCP activity entry in assay [5] was “Antagonist”. This compound also registered an IC50 in assay [8] of 0.29 µM. Turning to `O=C(O)CCCN1CCNC(C(=O)O)C1` (stereo not given), in [9], the GSTCP activity entry is “Antagonist”. Besides, the IC50 in assay [2] was found to be 0.85 µM. In assay [2], `CN1CCN(CCCP(=O)(O)O)CC1C(=O)O` (stereo not given) gave an IC50 of 47.7 µM. `O=C(O)c1ccccc1C(=O)N1CCNC(C(=O)O)C1` (stereo not given) gave an IC50 in assay [2] above 100 µM. Turning to `O=C(O)[C@@H]1C[C@H](CP(=O)(O)O)CCN1` [SELFOTEL], the GSTCP activity entry in [1] was “Antagonist”. In assay [2], the IC50 amounted to 0.065 µM.

The values above are taken from ChEMBL document CHEMBL1124994, “New and versatile approaches to the synthesis of CPP-related competitive NMDA antagonists. Preliminary structure-activity relationships and pharmacological evaluation” (J Med Chem, 1990).
